Source: PubChem BioAssay
PPC-1+TRAIL kill: compounds killing PPC-1 cancer cells with TRAIL present, primary screen, TRAIL potentiator project, ATPLite luminescence, uHTS | PPC-1 cells + TRAIL, ATPLite viability luminescence | cell killing (% activity), % at 4 µM or 5 µM | 220,000 tested, 0.41% active;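 active = cell killing above 50% in the first pass at 4 µM, then a duplicate retest at 5 µM averaging 50% or more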;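 note: plate controls were cells with TRAIL plus DMSO for no effect and medium-only wells lacking cells for full effect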
C8 TRAIL sens: viability loss with TRAIL in NB7+C8 cells, primary screen, TRAIL sensitizer project, cell-based, ATPlite luminescence. inhibition (viability loss, TRAIL sensitization), % at 10 µM. 360,000 tested, 1% active. AID 624354, 2012;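 active = compounds causing at least 50% loss of cell viability in the single-dose screen, relative to plate controls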
FLuc act counter: FLuc activators, initial screening, artefact control for FLuc-dependent activation tests, biochemical, ATPlite luminescence; activation factor at 10 µM; Luciferin 4-monooxygenase (Photinus pyralis), P08659; ATPlite luciferase biochemical, 10 min; 0 = ATP-free wells, 1 = DMSO control; AID 1027, 2008; 200,000 tested, under 10 active;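 active = luciferase activation factor, scaled between plate controls, of at least 2 with compound at 10 µM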
Target sequence (P08659 whole entry, looked up): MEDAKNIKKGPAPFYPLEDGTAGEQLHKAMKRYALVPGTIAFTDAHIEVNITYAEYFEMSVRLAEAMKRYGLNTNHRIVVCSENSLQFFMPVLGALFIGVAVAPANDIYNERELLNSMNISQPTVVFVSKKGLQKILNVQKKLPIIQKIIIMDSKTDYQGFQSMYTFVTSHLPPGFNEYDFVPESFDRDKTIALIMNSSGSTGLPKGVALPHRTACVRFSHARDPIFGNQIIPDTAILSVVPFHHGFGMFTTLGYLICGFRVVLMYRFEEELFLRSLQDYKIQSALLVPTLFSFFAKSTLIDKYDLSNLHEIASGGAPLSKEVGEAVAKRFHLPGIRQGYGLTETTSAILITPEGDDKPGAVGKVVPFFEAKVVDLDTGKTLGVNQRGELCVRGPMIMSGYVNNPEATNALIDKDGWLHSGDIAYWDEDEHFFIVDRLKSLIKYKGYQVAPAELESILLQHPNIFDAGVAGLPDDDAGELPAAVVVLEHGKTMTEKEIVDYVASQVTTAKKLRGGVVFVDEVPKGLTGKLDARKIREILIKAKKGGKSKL
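System: Luciferase/luciferin detection reagent, cell-free biochemical luciferase assay | Medium: PBS buffer for ATP | Dosing: Test compounds dosed from 2 mM stocks in 100% DMSO | Timing: 10 min at ambient temperature | Signal: Luminescence measurement of luciferase light output | Evaluation: Luciferase activation, seen as luminescence increase over controls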
APP 5'UTR act: activators of APP 5'UTR luciferase reporter, primary screen, SH-SY5Y cells; 190,000 tested, 1% active; activation, % at 2 µM; SH-SY5Y APP 5'UTR luciferase reporter, luminescence; zero percent = DMSO vehicle wells;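 active = activation above a set limit, based on mean plus 3 SD of controls, cut at about 140% in these data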
NF-kB neuron act: activators of NF-kB expression in neurons, primary screen, cell-based, HTS; human neuronal cells, NF-kB reporter expression; active compounds read high; fold change at 12.5 µM; 190,000 tested, 1.6% active; in the data active = fold change above about 3.3
FLuc inhib CS: firefly luciferase enzyme inhibitors, primary screen, artefact control for luciferase-based inhibitor screens, biochemical, luminescence, ATPLite; 200,000 tested, 1.5% active; AID 1006, 2008; 10 min; inhibition, % at 10 µM;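 active = inhibition above about 50% when tested at 10 µM, limit read from the data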
PPC-1 tox: cytotoxicity in PPC-1 cells, confirmation, cytotoxicity control for TRAIL apoptosis potentiator project, cell-based, ATP content luminescence; shares compounds with PPC-1+TRAIL kill; PPC-1 viability, ATPlite luminescence, overnight; cytotoxicity, % at 5 µM; 1,200 tested, 50% active;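 active = reconfirmed compounds whose average cytotoxicity reaches 50% or more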;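 note: 0% = DMSO-treated cells and 100% = wells holding medium but no cells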
Numbers without * were called inactive. Rows were chosen to be rich in hits. Some 2.2% of all compounds tested hit in one or more screens of this group.

Cc1ccccc1C1c2[nH]c3ccccc3c2CCN1Cc1cccn1-c1ncccn1 (stereo unspecified) was read as PPC-1+TRAIL kill -6.3 and C8 TRAIL sens 6.0.
Screening CCN(CC)CCCNC1=C(Cl)C(=O)c2ccccc2C1=O returned PPC-1+TRAIL kill 37.0, C8 TRAIL sens 93.6*, FLuc act counter 1, APP 5'UTR act -5.5, NF-kB neuron act 0.23, FLuc inhib CS -2.5 and PPC-1 tox 36.2.
Cc1ccc(C(=O)N(C)c2ccc(OCC(=O)N3c4ccc(C)cc4C4CN(C)CCC43)cc2)cc1 (stereo unspecified) was read as PPC-1+TRAIL kill 51.7*, C8 TRAIL sens 51.8*, FLuc act counter 0.1, APP 5'UTR act 26.9, NF-kB neuron act 0.98, FLuc inhib CS 87.9* and PPC-1 tox 46.2.
`N/C(=N\OC(=O)c1cccs1)c1cccnc1` gave C8 TRAIL sens -9.4.
Screening CCOC(=O)c1cnn(-c2ncnc3c2oc2ccccc23)c1N returned PPC-1+TRAIL kill 26.8, C8 TRAIL sens 47.0, FLuc act counter 0.6, FLuc inhib CS 41.2 and PPC-1 tox 6.3.
CC1C(=O)NN=C1C(=O)N/N=C\C(Br)=C\c1ccccc1 (stereo unspecified) was read as PPC-1+TRAIL kill 78.4*, C8 TRAIL sens 73.9*, FLuc act counter 0, APP 5'UTR act 126.7, NF-kB neuron act 3.09, FLuc inhib CS 95.4* and PPC-1 tox 79.0*.
`Cc1cc(C(=O)CN2C(=O)c3ccccc3S2(=O)=O)c(C)n1CC1CCCO1` (stereo unspecified) gave PPC-1+TRAIL kill 86.0*, C8 TRAIL sens 82.5*, FLuc act counter 0.6, APP 5'UTR act -86.0, NF-kB neuron act 0.32, FLuc inhib CS 42.3 and PPC-1 tox 85.2*.
`COc1cc(/C=C(/C(=O)c2cccs2)c2nc3ccccc3[nH]2)cc(OC)c1O` gave PPC-1+TRAIL kill 22.1, C8 TRAIL sens 37.5, FLuc act counter 0.2, APP 5'UTR act 20.3, NF-kB neuron act 10*, FLuc inhib CS 76.9* and PPC-1 tox 34.1.
Screening COc1ccccc1NC(=O)c1ccc(Cl)c(S(=O)(=O)N2CCOCC2)c1 returned PPC-1+TRAIL kill -3.2, C8 TRAIL sens -3.9, FLuc act counter 1, APP 5'UTR act 13.8, NF-kB neuron act 1.05 and FLuc inhib CS -4.8.
Screening C[C@@H](CO)NC(=O)c1ccc2c3n(nc2c1)-c1ccccc1CO3 returned PPC-1+TRAIL kill 88.7*, C8 TRAIL sens 90.8* and PPC-1 tox 90.9*.
For Cc1ccc2nc(-c3ccc(NC(=O)C4CCCO4)cc3)[nH]c2c1 (stereo unspecified) the results were PPC-1+TRAIL kill 65.3*, C8 TRAIL sens 57.2*, FLuc act counter 0.2, APP 5'UTR act 115.1, NF-kB neuron act 3.83*, FLuc inhib CS 81.8* and PPC-1 tox 64.5*.
Screening CCCN(CC(=O)Nc1ccccc1C)C(=O)COc1c(C)cccc1C returned C8 TRAIL sens 5.8.
For Cc1cc(NC(=O)c2cc(-c3ccc(C)c(C)c3)nc3ccccc23)no1 the results were PPC-1+TRAIL kill 5.8, C8 TRAIL sens 8.0, FLuc act counter 0.7, APP 5'UTR act 5.6, NF-kB neuron act 1.03 and FLuc inhib CS 26.9.
`CCc1ccc(C(=O)Nc2nnn(CC)n2)cc1` gave PPC-1+TRAIL kill 63.4*, C8 TRAIL sens 65.5*, FLuc act counter 0.1, APP 5'UTR act 100.2, NF-kB neuron act 3.67*, FLuc inhib CS 86.7* and PPC-1 tox 56.9*.
`Cc1cccc2nc(=S)n(C(=O)c3ccco3)n12` gave PPC-1+TRAIL kill 43.4, C8 TRAIL sens 54.4*, FLuc act counter 0.2, APP 5'UTR act 145.9*, NF-kB neuron act 12*, FLuc inhib CS 84.6* and PPC-1 tox 48.7.
For COc1ccc(/C=C/C2=NN(C)C(=O)CC2)cc1 the results were PPC-1+TRAIL kill 52.9*, C8 TRAIL sens 53.5*, FLuc act counter 0.2, APP 5'UTR act 149.1*, NF-kB neuron act 3.37*, FLuc inhib CS 81.0* and PPC-1 tox 48.4.
`Cc1ccc(NC(=S)Nc2cccc3cnccc23)cc1C` gave PPC-1+TRAIL kill 2.6, C8 TRAIL sens 30.1, FLuc act counter 1, APP 5'UTR act 21.8, NF-kB neuron act 0.96, FLuc inhib CS 0.0 and PPC-1 tox -9.2.
For Cc1ccc(C)c(NS(=O)(=O)c2cc(C(N)=O)ccc2C)c1 the results were PPC-1+TRAIL kill 15.5, C8 TRAIL sens 2.3, FLuc act counter 1.1, APP 5'UTR act 7.8, NF-kB neuron act 0.93, FLuc inhib CS -6.2 and PPC-1 tox -1.3.
For O=C(/C=C/c1ccccc1)Nc1cccc(C(=O)O)c1 the results were PPC-1+TRAIL kill 63.9*, C8 TRAIL sens 81.1*, FLuc act counter 0.1, APP 5'UTR act -64.3, NF-kB neuron act 5.06*, FLuc inhib CS 91.5* and PPC-1 tox 60.7*.
Screening O=C(O)/C=C/C(=O)Nc1ccccc1C(=O)OCC(=O)c1ccc2c(c1)OCCO2 returned PPC-1+TRAIL kill 78.3*, C8 TRAIL sens 52.8*, FLuc act counter 0, APP 5'UTR act 36.8, NF-kB neuron act 1.16, FLuc inhib CS 95.5* and PPC-1 tox 78.9*.
COc1ccc(C2NCCc3c2[nH]c2ccccc32)cc1CN1CCc2cc(OC)c(OC)cc2C1C (stereo unspecified) was read as PPC-1+TRAIL kill 13.3, C8 TRAIL sens 9.3 and PPC-1 tox 33.8.
CC(C)(C)C(c1nc2ccccc2[nH]1)n1c(-c2ccsc2)nc2ccccc21 (stereo unspecified) was read as C8 TRAIL sens 7.5.
For CC(C)(C)c1ccc(NC(=O)Nc2ccc(OCC(=O)N3CCOCC3)cc2)cc1 the results were PPC-1+TRAIL kill 63.1*, C8 TRAIL sens 78.0*, FLuc act counter 0.1, APP 5'UTR act 117.2, NF-kB neuron act 5.32*, FLuc inhib CS 91.6* and PPC-1 tox 63.1*.
Clc1ccc2nc3c4ccccc4cnn3c2c1 was read as PPC-1+TRAIL kill 32.5, C8 TRAIL sens 40.5, FLuc act counter 0.4, APP 5'UTR act 217.1*, NF-kB neuron act 7.98* and FLuc inhib CS 62.6*.
COc1cc(/C=C/c2cc(C(=O)O)c3ccccc3n2)ccc1OC(F)F was read as PPC-1+TRAIL kill 79.7*, C8 TRAIL sens 82.6* and PPC-1 tox 79.0*.
Screening Cc1cc(Cl)ccc1Oc1ncc(-c2ccc(Cl)cc2)cn1 returned PPC-1+TRAIL kill 16.4, C8 TRAIL sens 2.4, FLuc act counter 1.1, APP 5'UTR act 5.0, NF-kB neuron act 1.28 and FLuc inhib CS -6.6.
CCCOC(=O)c1ccc(NC(=O)CC(C)(C)C)cc1 was read as C8 TRAIL sens 24.4, FLuc act counter 0.6, APP 5'UTR act 122.4, NF-kB neuron act 5.53* and FLuc inhib CS 38.4.
Screening O=C(Nc1ccc(-c2nc3cccnc3s2)cc1)C1CCCO1 (stereo unspecified) returned PPC-1+TRAIL kill 62.5*, C8 TRAIL sens -4.8, FLuc act counter 0.1, APP 5'UTR act 76.2, NF-kB neuron act 2.7, FLuc inhib CS 91.4* and PPC-1 tox 63.7*.
